In ChEMBL document CHEMBL4680218, “Design and synthesis of tripeptidyl furylketones as selective inhibitors against the β5 subunit of human 20S proteasome” (Eur J Med Chem, 2020):
Calls of active or inactive are those of the source.

What was measured:
[1] = target: T1, Proteasome Macropain subunit MB1 (Homo sapiens) (UniProt P28074); test: Inhibition of chymotrypsin-like activity of human 20S proteasome beta5 subunit at 50 uM using Suc-LLVY-Glo as substrate incubated for 2 hrs followed by substrate addition and measured for 10 mins by bioluminescent assay relative to control; conditions: time 130.0 min
T1 sequence (whole entry): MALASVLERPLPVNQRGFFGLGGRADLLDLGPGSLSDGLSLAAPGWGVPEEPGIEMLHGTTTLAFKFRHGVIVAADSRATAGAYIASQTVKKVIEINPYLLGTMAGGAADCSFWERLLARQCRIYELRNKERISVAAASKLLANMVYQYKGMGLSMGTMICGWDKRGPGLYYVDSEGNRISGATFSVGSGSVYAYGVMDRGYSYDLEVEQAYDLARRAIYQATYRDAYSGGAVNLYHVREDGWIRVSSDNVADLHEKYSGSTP
Procedure, shortened: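 Human constitutive 20S proteasome (1 µg/mL) was incubated with compound for 2 h at 25 °C in 10 mM HEPES pH 7.6 with 1% DMSO final. Suc-LLVY-Glo substrate was then added, and luminescence was read over 10 min. Inhibition rate was calculated against the uninhibited signal.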

[2] = target: T2, Proteasome Macropain subunit MB1 (Homo sapiens, UniProt P28074); test: Inhibition of chymotrypsin-like activity of human 20S proteasome beta5 subunit using Suc-LLVY-Glo as substrate incubated for 2 hrs followed by substrate addition and measured for 10 mins by bioluminescent assay
T2 sequence (P28074 whole entry): T1 sequence (whole entry)
Procedure, shortened: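 Human constitutive 20S proteasome (1 μg/mL) was combined with compound serially diluted in 10 mM HEPES pH 7.6, with final DMSO 1% (v/v). After 2 h at 25 °C, Suc-LLVY-Glo (CT-L), Z-LRR-Glo (T-L) or Z-nLPnLD-Glo (C-L) reagent was added. Luminescence was read over 10 min, and IC50 was taken from inhibition rates.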

[3] = test system: A-375; test: Cytotoxicity against human A-375 cells assessed as reduction in cell viability after 72 hrs by Cell Titer-Glo assay; type: functional, cell-based; conditions: A-375, 72 h
Procedure, shortened: (§1)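 Cells were cultured in their respective media with 10% FBS, seeded from log phase at 1000 cells/well, and given compound after 18–24 h. After 72 h, an equal volume of CellTiter-Glo reagent was added and luminescence was read at 37 °C. IC50 came from dose-response curve fits; values are mean ± SD of three independent experiments, each in biological triplicate.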

[4] = test system: BGC-823; test: Cytotoxicity against human BGC-823 cells assessed as reduction in cell viability after 72 hrs by Cell Titer-Glo assay; type: functional, cell-based; conditions: BGC-823, 72 h; procedure, shortened: as §1
[5] = test system: HeLa; test: Cytotoxicity against human HeLa cells assessed as reduction in cell viability after 72 hrs by Cell Titer-Glo assay; type: functional, cell-based; procedure, shortened: as §1
[6] = test system: A549; test: Cytotoxicity against human A549 cells assessed as reduction in cell viability after 72 hrs by Cell Titer-Glo assay; type: functional, cell-based; conditions: A549, 72 h; procedure, shortened: as §1
[7] = Cytotoxicity against human PC3M1E8 cells assessed as reduction in cell viability after 72 hrs by Cell Titer-Glo assay; type: functional, cell-based; conditions: PC3M1E8, 72 h; procedure, shortened: as §1
[8] = test system: HCT-116; test: Cytotoxicity against human HCT-116 cells assessed as reduction in cell viability after 72 hrs by Cell Titer-Glo assay; type: functional, cell-based; conditions: HCT-116, 72 h; procedure, shortened: as §1
[9] = test system: HEK293; test: Cytotoxicity against human HEK293 cells assessed as reduction in cell viability after 72 hrs by Cell Titer-Glo assay; type: cell-based; conditions: HEK293, 72 h; procedure, shortened: as §1
[10] = test system: HT-29; test: Cytotoxicity against human HT-29 cells assessed as reduction in cell viability after 72 hrs by Cell Titer-Glo assay; type: functional, cell-based; conditions: HT-29, 72 h; procedure, shortened: as §1
[11] = test system: HCT-116; test: Cell cycle arrest in human HCT-116 cells assessed as accumulation at G1 phase at 1 uM after 24 hrs by propidium iodide staining based flow cytometric analysis (reference value: 29%); type: functional
[12] = test system: HCT-116; test: Cell cycle arrest in human HCT-116 cells assessed as accumulation at S phase at 1 uM after 24 hrs by propidium iodide staining based flow cytometric analysis (reference value: 50%); type: functional
[13] = test system: HCT-116; test: Cell cycle arrest in human HCT-116 cells assessed as accumulation at G2/M phase at 1 uM after 24 hrs by propidium iodide staining based flow cytometric analysis (reference value: 21%); type: functional
[14] = target: T1, Proteasome Macropain subunit MB1 (Homo sapiens); test: (§2) Reversible inhibition of human 20S proteasome beta5 subunit assessed as residual enzyme activity using Suc-LLVY-Glo as substrate preincubated for 2 hrs followed by compound washout and further incubated for 4 hrs followed by substrate addition and measured after 10 mins by bioluminescent assay relative to control
Procedure, shortened: (§3)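 Human 20S proteasome (8 μg/mL) was pre-incubated with inhibitor for 2 h at 25 °C. Samples were then washed five times in assay buffer on 100 kDa cut-off centrifugal filters (14,000 g, 5 min each) and recovered. After a further 4 h at 25 °C, Suc-LLVY-Glo was added and luminescence was read after 10 min. Unwashed samples held an extra 4 h served as the standard.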

[15] = target: T1, Proteasome Macropain subunit MB1 (Homo sapiens); test: as §2, with “Irreversible” for “Reversible”; procedure, shortened: as §3
[16] = Cmax in Sprague-Dawley rat at 4 mg/kg, iv measured up to 48 hrs by LC-MS/MS analysis; type: ADME, organism-based; design: route intravenous, dose 4 mg/kg, time <=48; conditions: in vivo
[17] = Half life in Sprague-Dawley rat at 4 mg/kg, iv measured up to 48 hrs by LC-MS/MS analysis; conditions: in vivo
[18] = Clearance in Sprague-Dawley rat at 4 mg/kg, iv measured up to 48 hrs by LC-MS/MS analysis; conditions: in vivo
[19] = Volume of distribution at steady state in Sprague-Dawley rat at 4 mg/kg, iv measured up to 48 hrs by LC-MS/MS analysis; conditions: in vivo
[20] = test system: HCT-116; test: Antitumour activity against human HCT-116 cells xenografted in BALB/c athymic nude mouse assessed as reduction in tumour growth at 5 mg/kg, iv administered twice a week for 28 days by caliper analysis; type: functional, organism-based; conditions: time 28.0 day
Procedure, shortened: (§4)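 Male nude mice had 1 × 10^7 HCT-116 cells in serum-free RPMI 1640 implanted subcutaneously in the right flank. At ~300 mm³ (about day 10) they were randomized, n=3/group. Dosing was by tail vein twice weekly (D1/D4) for four weeks: 10 mg/kg in 8% ethanol/2% Tween 80/90% water, or 5 mg/kg in 10% sulfobutylether-β-cyclodextrin, 10 mmol/L citrate pH 3.5. Caliper volume (length × width²)/2 and body weight were measured twice weekly.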

[21] = Toxicity in BALB/c athymic nude mouse xenografted with human HCT-116 cells assessed as reduction in body weight at 5 mg/kg, iv administered twice a week for 28 days; type: organism-based; conditions: in vivo, 672 h, time 28 day; procedure, shortened: as §4
[22] = target: T1, Proteasome Macropain subunit MB1 (Homo sapiens); test: Covalent binding affinity to human 20S proteasome beta5 subunit assessed as compound-tryptic digest TTTLAFKFR peptide adduct formation at 10 uM incubated for 2 hrs measured after overnight incubation with trypsin by LC-MS/MS analysis
Procedure, shortened: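 Purified human 20S proteasome (4 nM) was incubated with 10 μM inhibitor for 2 h at room temperature, then quenched and denatured with acetonitrile. Trypsin (1:50) digestion ran overnight at 37 °C, followed by C18 desalting. Nano-LC-MS/MS used a 0.1% formic acid water/acetonitrile gradient. Adducts were searched against UniProt at ±10 ppm precursor and ±0.02 Da fragment tolerance, allowing 2 missed cleavages.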

[23] = in vivo; conditions: Sprague-Dawley, rat, iv, 4 mg/kg
[24] = target: T1, Proteasome Macropain subunit MB1 (Homo sapiens); test: Covalent binding affinity to human 20S proteasome beta5 subunit assessed as hemi-ketal formation using H2O-MeOH as mobile phase by HPLC analysis
[25] = target: T1, Proteasome Macropain subunit MB1 (Homo sapiens); test: Binding affinity to immobilized human 20S proteasome beta 5 subunit assessed as association rate constant by SPR analysis
Procedure, shortened: (§5)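 Purified human constitutive 20S proteasome was immobilised on a CM5 chip. Analyte was a 2-fold series from 25 to 1.56 µM in running buffer (10 mM phosphate, 2.7 mM KCl, 137 mM NaCl, 0.05% P20, 5% DMSO, pH 7.4). Flow was 30 µL/min, with 60 s association and 60 s dissociation. Responses were normalised by molecular weight, and kon/koff came from a 1:1 binding fit.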

[26] = target: T1, Proteasome Macropain subunit MB1 (Homo sapiens); test: Binding affinity to immobilized human 20S proteasome beta 5 subunit assessed as dissociation rate constant by SPR analysis; procedure, shortened: as §5
[27] = target: T2, Proteasome Macropain subunit MB1; test: Binding affinity to immobilized human 20S proteasome beta 5 subunit by SPR analysis
Procedure, shortened: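 SPR used purified human 20S proteasome coupled to a CM5 chip. Analytes were 2-fold series from 25 to 1.56 μM in PBS-P running buffer (pH 7.4, 0.05% P20) with 5% DMSO, flowed at 30 μL/min with 60 s association and 60 s dissociation. Data were normalized by molecular weight and fitted to a 1:1 Langmuir model; KD is from the rate constants.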

[28] = Cmax in Sprague-Dawley rat at 5 mg/kg, iv measured up to 48 hrs by LC-MS/MS analysis; type: ADME, organism-based; design: route intravenous, dose 5 mg/kg, time <=48; conditions: in vivo
Procedure, shortened: (§6)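 Male Sprague-Dawley rats, three per group, fasted 12 h, then given a single intravenous dose of 5 mg/kg in 8% ethanol, 2% Tween 80 and 90% sterile water. Blood was drawn from the venous plexus at the inner canthus into heparin tubes at 5, 15 and 30 min and at 1, 2, 4, 8, 24, 32 and 48 h. Plasma was quantified by LC-MS/MS against an internal standard.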

[29] = AUC(0 to t) in Sprague-Dawley rat at 5 mg/kg, iv measured up to 48 hrs by LC-MS/MS analysis; type: ADME, organism-based; design: route intravenous, dose 5 mg/kg, time <=48; conditions: in vivo; procedure, shortened: as §6
[30] = Half life in Sprague-Dawley rat at 5 mg/kg, iv measured up to 48 hrs by LC-MS/MS analysis; type: ADME, organism-based; conditions: in vivo; procedure, shortened: as §6
[31] = MRT in Sprague-Dawley rat at 5 mg/kg, iv measured up to 48 hrs by LC-MS/MS analysis; type: ADME, organism-based; conditions: in vivo; procedure, shortened: as §6
[32] = Clearance in Sprague-Dawley rat at 5 mg/kg, iv measured up to 48 hrs by LC-MS/MS analysis; type: ADME, organism-based; conditions: in vivo; procedure, shortened: as §6
[33] = Volume of distribution at steady state in Sprague-Dawley rat at 5 mg/kg, iv measured up to 48 hrs by LC-MS/MS analysis; type: ADME, organism-based; conditions: in vivo, read-out: Vdss; procedure, shortened: as §6
[34] = Toxicity in BALB/c athymic nude mouse xenografted with human HCT-116 cells assessed as reduction in body weight at 10 mg/kg, iv administered twice a week for 28 days; type: organism-based; conditions: in vivo, 672 h, time 28 day; procedure, shortened: as §4
[35] = target: T1, Proteasome Macropain subunit MB1 (Homo sapiens); test: Covalent binding affinity to human 20S proteasome beta5 subunit assessed as methyl hemi-ketal formation using H2O-CH3CN as mobile phase by HPLC analysis

Compound	inhibition [1] [%]	IC50 [2] [µM]	IC50 [3] [µM]	IC50 [4] [µM]	IC50 [5] [µM]	IC50 [6] [µM]	IC50 [7] [µM]	IC50 [8] [µM]	IC50 [9] [µM]	IC50 [10] [µM]	Activity [11] [%]	Activity [12] [%]	Activity [13] [%]	Activity [14] [%]	Activity [22]	further results
COc1ccc(C[C@H](NS(=O)(=O)c2ccc(C)cc2)C(=O)N[C@@H](Cc2ccc(O)cc2)C(=O)N[C@@H](CC(C)C)C(=O)c2ccco2)cc1	> 50	0.54	3.87	8.37	6.35	13.1	4.98	3.52	> 50	5.4	24	25	51			
CC(C)C[C@H](NC(=O)[C@H](Cc1ccccc1)NC(=O)c1cnccn1)B(O)O														80		
CC(C)C[C@H](NC(=O)[C@H](CCc1ccccc1)NC(=O)CN1CCOCC1)C(=O)N[C@@H](Cc1ccccc1)C(=O)N[C@@H](CC(C)C)C(=O)[C@@]1(C)CO1 [CARFILZOMIB]															Active	Activity [15]: 10%; Cmax [16]: 27800 ng/mL; half-life at 48 h [17]: 17 min; clearance at 48 h [18]: 195 mL/min/kg; Vd at 48 h [19]: 0.3 L/kg; Activity [20]: Active; Activity [21]: Non-Toxic; AUC(0-t) at 48 h [23]: 343 ng·h/mL
COC[C@H](NC(=O)[C@H](CC(=O)NCC(C)C)NS(=O)(=O)c1ccc(C)cc1)C(=O)N[C@@H](CC(C)C)C(=O)c1ccco1	> 50	0.68	2.61	3.96	2.47	17.6	3.73	1.67	> 50	4.85	27	30	43			
COC[C@H](NC(=O)[C@H](CC(=O)NCC(C)(C)C)NS(=O)(=O)c1ccc(C)cc1)C(=O)N[C@@H](CC(C)C)C(=O)c1ccco1	> 50	0.18	0.88	0.77	0.67	1.3	0.57	0.28	> 50	0.73	9	14	77	< 30	inactive	Activity [24]: 27%; Ka [25]: 4210 M⁻¹ s⁻¹; Kdiss [26]: 0.0192 s⁻¹; Kd [27]: 4.8 µM; Cmax [28]: 2010 ng/mL; AUC(0-t) at 48 h [29]: 680 ng·h/mL; half-life [30]: 13.8 min; MRT [31]: 20.2 min; clearance [32]: 33.3 mL/min/kg; Vd [33]: 0.66 L/kg; Activity [34]: Non-Toxic; Activity [35]: inactive
